Data as given in publication PMC4823011 (The American journal of clinical nutrition, 2014).
Values joined by “and” are separate entries in the source; they are usually repeats but may differ in a detail not shown here. Equal values may be shown once. Read-outs that look alike come from different tables or passages of the source.

Key:
[1] = assay type: in vivo, human; conditions: caplet 855 nmol oral
[2] = assay type: in vivo, human
How it was run: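 Given after a ≥4-wk washout as an IV injection in 1.35 mL sterile saline (pH 7.0, 74 μg folate/mL). Blood was drawn from the opposite arm at 15 min, then every 30 min for 4 h. Plasma M+5/M+0 molar ratios were measured by LC-MS/MS. Amounts were converted to nmol/person from baseline microbiological plasma folate, blood volume and packed cell volume. Half-life came from a one-phase exponential fit to the descending plasma curve.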

[3] = Apparent absorption across the colon calculated with one-compartment model; assay type: in vivo, human
How it was run: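 Enteric-coated caplet with about 12.6% coating mass gain. The absorbed mass was estimated from plasma labeled 5-methyltetrahydrofolate concentration using a three-equation, one-compartment model of small-intestinal folate absorption. Volume of distribution was taken as 387 mL/kg body weight. t_lag, the time plasma enrichment stayed at baseline, was set at 1 h. Plasma was sampled hourly after pyloric passage until 2000, then at 24 and 48 h.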

[4] = 684 nmol (320 μg) cecal infusion after bowel cleansing; cited from earlier work
[5] = cited from earlier work
[6] = model parameter; cited from earlier work
[7] = iv 214 nmol, individual subjects A-I

| Structure (SMILES) | Detection of [13C5]5-formyltetrahydrofolate (parent) in plasma after caplet ([1]; any subject) | Cmax of [13C5]5-methyltetrahydrofolate in plasma ([1]; individual subjects A-F) | 5-formyltetrahydrofolate Cmax (labeled, plasma) [2, 7] | 5-methyltetrahydrofolate Cmax (labeled metabolite, plasma) [2, 7] | 5-formyltetrahydrofolate Cmax (labeled, plasma) ([2]; iv 214 nmol, mean ± SEM, n = 9) | Plasma enrichment with [13C5]5-formyltetrahydrofolate ([2]; plasma samples collected immediately after iv injection, mean ± SEM) | Apparent absorption across the colon of the 855-nmol dose ([3]; caplet, one-compartment model, mean, excludes 2 subjects without plasma response) | bioavailability ([3]; human, plasma, oral, 855 nmol) | Rate of folate absorption after bolus infusion directly into the cecum [4] | Apparent absorption in the small intestine ([5]; 500-nmol orally administered test dose) | Rate of folate absorption across the small intestine ([5]; oral bolus 421–569 nmol, estimated from published data) | Apparent volume of distribution (V) [6] |
| --- | --- | --- | --- | --- | --- | --- | --- | --- | --- | --- | --- | --- |
| Nc1nc2c(c(=O)[nH]1)N(C=O)C(CNc1ccc(C(=O)N[C@@H](CCC(=O)O)C(=O)O)cc1)CN2 (stereo partly drawn) [[^13C5]5-formyltetrahydrofolate, [glutamyl-^13C5]-[6S]-5-formyltetrahydrofolic acid] | did not detect | 0.5 nmol and 2.0 nmol and 3.7 nmol and 4.0 nmol and 1.6 nmol | 20.0 nmol and 10.2 nmol and 20.3 nmol and 7.1 nmol and 15.9 nmol and 14.1 nmol and 7.5 nmol and 10.9 nmol and 15.2 nmol | 6.8 nmol and 6.6 nmol and 10.2 nmol and 3.1 nmol and 7.8 nmol and 10.0 nmol and 5.0 nmol and 6.0 nmol and 5.8 nmol | 13.5 ± 1.6 nmol | 11.6 ± 1.5% | 46% and 46.2 ± 16.5% | 34.7 ± 14.3% | 0.6 ± 0.02 nmol/h | 38 ± 6% and 38% | ~ 34 nmol/h |  |
| Nc1nc2ncc(CNc3ccc(C(=O)N[C@@H](CCC(=O)O)C(=O)O)cc3)nc2c(=O)[nH]1 [folate] |  |  |  |  |  |  |  |  |  |  |  | 387 mL/kg body weight |
